MBD2 DNA inh: blocks human MBD2 binding to methylated DNA; Q9UBB5; hit rate 0.31% among 370,000; TR-FRET, MBD2 binding to methylated oligonucleotide; inhibition, % at 4.4 µM; AID 686964; in the data active means inhibition above about 13%
Target sequence (Q9UBB5 whole entry, looked up): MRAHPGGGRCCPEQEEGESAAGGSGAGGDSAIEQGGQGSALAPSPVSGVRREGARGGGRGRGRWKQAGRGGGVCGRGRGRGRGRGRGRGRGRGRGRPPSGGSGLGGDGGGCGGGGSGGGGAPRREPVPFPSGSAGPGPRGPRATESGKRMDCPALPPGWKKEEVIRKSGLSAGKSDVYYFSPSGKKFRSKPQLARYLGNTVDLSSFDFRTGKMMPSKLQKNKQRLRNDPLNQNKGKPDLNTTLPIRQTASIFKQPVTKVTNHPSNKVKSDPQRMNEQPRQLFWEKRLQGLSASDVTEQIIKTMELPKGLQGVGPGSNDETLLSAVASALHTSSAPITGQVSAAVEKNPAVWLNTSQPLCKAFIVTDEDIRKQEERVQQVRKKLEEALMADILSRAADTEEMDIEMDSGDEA
LEDGF integ inh: blocks HIV-1 LEDGF/p75-dependent DNA integration | TR-FRET IN-LEDGF/p75 DNA integration, Eu/Cy5 | inhibition, % at 3.7 µM | hit rate 0.64% among 370,000 | AID 743269;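 active means inhibition above the screen-wide mean plus 3 SD, cut at about 13% in these data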;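 further: signal is the Cy5 over europium emission ratio at 671 and 618 nm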
UHRF1 MBD2 ctr: human UHRF1 methylated DNA binding inhibitors. AID 687016. hit rate 0.75% among 370,000. inhibition, % at 4.4 µM. Q96T88. UHRF1 binding to methylated oligo, TR-FRET; in the data active means inhibition above about 21%;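 further: UHRF1 SRA domain binding a hemimethylated CpG hairpin DNA probe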
CSN deneddyl inh: inhibitors of human CSN-mediated cullin deneddylation; Q92905; Purified CSN, SCF-Nedd8-OG deneddylation, fluorescence polarization; inhibition, % at 12.5 µM; hit rate 0.38% among 360,000; AID 651999;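 active means pattern-corrected inhibition above about 35%, with an unprinted fluorescence ratio check between 0.5 and 1.5, limit read from the data, passing the limit was not always enough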
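test system = HEK293T-derived human Csn5 enzyme | amount = 0.24 nM Csn5 enzyme, final concentration | medium = Tris/NaCl/DTT buffer, pH 7.5 | schedule = 90 min reaction at room temperature | signal = FP | evaluation = inhibition of Csn5 cleavage, % | compound dosing = single dose of 12.5 µM compound with 0.25% DMSO | probe or stimulus = 10 nM SCFSkp2-Nedd8OG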
rCAG RNA binder: molecules binding r(CAG) RNA repeats. r(CAG) RNA repeat, TO-PRO-1 dye displacement fluorescence. inhibition, % at 3 µM. hit rate 1.3% among 370,000. AID 651821;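 active means inhibition above the plate cutoff, the mean of all test compounds on that plate plus 3 SD, cut at about 35% in these data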;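 further: higher means more dye released from RNA so lower well fluorescence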
ATG4B inh: ATG4B (human) cysteine protease inhibition; inhibition, % at 8.33 µM; Q9Y4P1; hit rate 0.51% among 340,000; ATG4B cleavage of LC3-PLA2, NBD-HPC fluorescence, 1 h; AID 504462; in the data active means inhibition above about 40%
Numbers stand for hits; ! = not active in a repeat. In the library only some 3.1% were active in any assay of this set; here they are far more common.

How did O=S(=O)(Cc1noc(-c2ccc(Cl)cc2)n1)Cc1ccco1 do in these assays?
MBD2 DNA inh: inactive; LEDGF integ inh: inactive; UHRF1 MBD2 ctr: inactive; CSN deneddyl inh: 38; rCAG RNA binder: inactive; ATG4B inh: inactive

Results for Cc1cccc(C)c1NC(=O)C1(C)CCC(=O)N1c1cc(C(C)(C)C)nn1C (stereo unspecified) ?
MBD2 DNA inh: inactive; LEDGF integ inh: inactive; UHRF1 MBD2 ctr: 22; CSN deneddyl inh: inactive; rCAG RNA binder: inactive

How did Nc1[nH]c(C(=O)c2ccccc2)c(-c2ccccc2Br)c1C(=O)NCc1ccc(-c2ccccc2)cc1 do in these assays?
MBD2 DNA inh: inactive; LEDGF integ inh: inactive; UHRF1 MBD2 ctr: inactive; CSN deneddyl inh: inactive; rCAG RNA binder: inactive

Results for O=C(CSc1nnc(-c2cccnc2)n1Cc1ccco1)N1CCc2ccccc21 ?
MBD2 DNA inh: inactive; LEDGF integ inh: inactive; UHRF1 MBD2 ctr: inactive; CSN deneddyl inh: inactive; rCAG RNA binder: inactive; ATG4B inh: inactive

What do the screens show for `CC1CCCC(C)N1/N=C/c1ccc(N(C)C)cc1` (stereo unspecified)?
MBD2 DNA inh: inactive; LEDGF integ inh: inactive; UHRF1 MBD2 ctr: 24; CSN deneddyl inh: inactive; rCAG RNA binder: inactive; ATG4B inh: inactive

How did CCn1c(SCc2nc3sc(C(=O)O)c(C)c3c(=O)[nH]2)nc2ccccc21 do in these assays?
MBD2 DNA inh: inactive; LEDGF integ inh: inactive; UHRF1 MBD2 ctr: 25; CSN deneddyl inh: inactive; rCAG RNA binder: inactive; ATG4B inh: inactive

Results for C[C@@H]1CN([C@@H](C)COC(=O)C(C)(C)C)C(=O)c2cc(NC(=O)Nc3ccccc3)ccc2O[C@@H](C)CCCCO[C@H]1CN(C)S(=O)(=O)c1ccc(F)cc1 ?
MBD2 DNA inh: inactive; LEDGF integ inh: inactive; UHRF1 MBD2 ctr: inactive

How did CC1(C(=O)NS(=O)(=O)Cc2cccc(Cl)c2)CCN1C(=O)Cc1cccs1 (stereo unspecified) do in these assays?
MBD2 DNA inh: inactive; LEDGF integ inh: inactive; UHRF1 MBD2 ctr: inactive; CSN deneddyl inh: 71.3; rCAG RNA binder: inactive

Results for Cc1c(OC(C)C(=O)NCCN2CCOCC2)ccc2c3c(c(=O)oc12)CCCC3 (stereo unspecified) ?
MBD2 DNA inh: inactive; LEDGF integ inh: inactive; UHRF1 MBD2 ctr: inactive; CSN deneddyl inh: 41; rCAG RNA binder: inactive; ATG4B inh: inactive

Results for CCN=C1S/C(=C/c2ccc(-c3ccc(Cl)cc3C(=O)O)o2)C(=O)N1CC ?
MBD2 DNA inh: inactive; LEDGF integ inh: inactive; UHRF1 MBD2 ctr: inactive; CSN deneddyl inh: inactive; rCAG RNA binder: 55.4; ATG4B inh: inactive

How did Fc1ccc(Cn2nnnc2CN2CCN(C3CCCCC3)CC2)cc1 do in these assays?
MBD2 DNA inh: inactive; LEDGF integ inh: inactive; UHRF1 MBD2 ctr: 48; CSN deneddyl inh: inactive; rCAG RNA binder: inactive; ATG4B inh: inactive

Results for Cc1ccc(-c2cc(C(=O)NN=Cc3ccc(-c4ccccc4)cc3)[nH]n2)cc1 ?
MBD2 DNA inh: inactive; LEDGF integ inh: inactive; UHRF1 MBD2 ctr: inactive; rCAG RNA binder: inactive

What do the screens show for `O=C(O)C1Nc2c(C(=O)N3CCOCC3)cccc2C2C=CCC12` (stereo unspecified)?
CSN deneddyl inh: 35; ATG4B inh: inactive

How did C=C[C@H]1CN2CC[C@H]1C[C@@H]2[C@@H](O)c1ccnc2ccc(OC)cc12 do in these assays?
MBD2 DNA inh: inactive; LEDGF integ inh: inactive; UHRF1 MBD2 ctr: 42!; CSN deneddyl inh: inactive; rCAG RNA binder: inactive; ATG4B inh: inactive

What do the screens show for `O=C(COc1ccc2c(-c3ccccc3)cc(=O)oc2c1)Nc1cccnc1`?
MBD2 DNA inh: inactive; LEDGF integ inh: inactive; UHRF1 MBD2 ctr: inactive; CSN deneddyl inh: 49; rCAG RNA binder: inactive; ATG4B inh: inactive

How did COC(=O)CCC(C)C1CCC2C3CCC4CC(O)CCC4(C)C3=CC(=O)C12C (stereo unspecified) do in these assays?
MBD2 DNA inh: inactive; LEDGF integ inh: inactive; UHRF1 MBD2 ctr: inactive; CSN deneddyl inh: inactive; rCAG RNA binder: inactive; ATG4B inh: inactive

How did Cc1ccccc1CN1CCCCC(NC(=O)c2cccc(F)c2)C1=O (stereo unspecified) do in these assays?
MBD2 DNA inh: inactive; LEDGF integ inh: inactive; UHRF1 MBD2 ctr: inactive; rCAG RNA binder: inactive

How did CC1(C(=O)NS(=O)(=O)c2cccc(OC(F)F)c2)CCN1C(=O)C/C=C/c1ccccc1 (stereo unspecified) do in these assays?
MBD2 DNA inh: inactive; LEDGF integ inh: inactive; UHRF1 MBD2 ctr: inactive; CSN deneddyl inh: inactive; rCAG RNA binder: inactive

Results for Cc1ccc(NC(=O)Cn2nnc(-c3ccncc3)n2)cc1C ?
MBD2 DNA inh: inactive; LEDGF integ inh: inactive; UHRF1 MBD2 ctr: inactive; rCAG RNA binder: inactive

Screening data as filed in PubChem.
